Measurements: ChEMBL document CHEMBL5058577, “EUbOPEN Chemogenomics Library 2 (Multiplex)” (2022)

System: Fibroblast
Assay: Multiplex assay against human fibroblast
Format: toxicity, cell-based
Outline: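 Live cells were stained at seeding with Hoechst33342, BioTracker Green Microtubule Cytoskeleton Dye, MitoTracker Red and Annexin V Alexa Fluor 680. Following compound addition, they were imaged on a CQ1 microscope at 37°C and 5% CO2 and gated by CellPathfinder machine learning into Hoechst high-intensity objects or normal cells, with normal cells split into healthy, pyknosed or fragmented nuclei and pyknosed cells into mitotic or apoptotic. Tubulin, mitochondrial-mass and membrane-permeability phenotypes are per cents of healthy-nucleus cells.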

[1] = 12 h, 1 µM, compound concentration 1 uM, replicate 1
[2] = 12 h, 1 µM, compound concentration 1 uM, replicate 2
[3] = 12 h, 10 µM, compound concentration 10 uM, replicate 1
[4] = 12 h, 10 µM, compound concentration 10 uM, replicate 2
[5] = 24 h, 1 µM, compound concentration 1 uM, replicate 1
[6] = 24 h, 1 µM, compound concentration 1 uM, replicate 2
[7] = 24 h, 10 µM, compound concentration 10 uM, replicate 1
[8] = 24 h, 10 µM, compound concentration 10 uM, replicate 2
[9] = 48 h, 1 µM, compound concentration 1 uM, replicate 1
[10] = 48 h, 1 µM, compound concentration 1 uM, replicate 2
[11] = 48 h, 10 µM, compound concentration 10 uM, replicate 1
[12] = 48 h, 10 µM, compound concentration 10 uM, replicate 2

CCCN1CCC[C@@H]2Cc3n[nH]cc3C[C@H]21.Cl [QUINPIROLE HYDROCHLORIDE]
Population Apoptotic (%) [1]: 45%
Population Fragmented Nuclei (%) [1]: 14%
Population Healthy Nuclei (%) [1]: 65%
Population Hoechst High Intensity Objects (%) [1]: 2%
Population Membrane Permeable-Phenotype (%) [1]: 0%
Population Mitochondria Different-Phenotype (%) [1]: 3%
Population Mitotic Cells (%) [1]: 54%
Population Normal (%) [1]: 97%
Population Pyknosed Nuclei (%) [1]: 20%
Population Tubulin-Different-Phenotype (%) [1]: 17%
Total Cell Count [1]: 156
Population Apoptotic (%) [2]: 52%
Population Fragmented Nuclei (%) [2]: 22%
Population Healthy Nuclei (%) [2]: 60%
Population Hoechst High Intensity Objects (%) [2]: 6%
Population Membrane Permeable-Phenotype (%) [2]: 7%
Population Mitochondria Different-Phenotype (%) [2]: 6%
Population Mitotic Cells (%) [2]: 47%
Population Normal (%) [2]: 93%
Population Pyknosed Nuclei (%) [2]: 17%
Population Tubulin-Different-Phenotype (%) [2]: 50%
Total Cell Count [2]: 139
Population Apoptotic (%) [3]: 58%
Population Fragmented Nuclei (%) [3]: 16%
Population Healthy Nuclei (%) [3]: 68%
Population Hoechst High Intensity Objects (%) [3]: 4%
Population Membrane Permeable-Phenotype (%) [3]: 1%
Population Mitochondria Different-Phenotype (%) [3]: 6%
Population Mitotic Cells (%) [3]: 41%
Population Normal (%) [3]: 95%
Population Pyknosed Nuclei (%) [3]: 15%
Population Tubulin-Different-Phenotype (%) [3]: 33%
Total Cell Count [3]: 115
Population Apoptotic (%) [4]: 45%
Population Fragmented Nuclei (%) [4]: 23%
Population Healthy Nuclei (%) [4]: 59%
Population Hoechst High Intensity Objects (%) [4]: 2%
Population Membrane Permeable-Phenotype (%) [4]: 10%
Population Mitotic Cells (%) [4]: 54%
Population Normal (%) [4]: 97%
Population Pyknosed Nuclei (%) [4]: 17%
Population Tubulin-Different-Phenotype (%) [4]: 55%
Total Cell Count [4]: 184
Population Apoptotic (%) [5]: 52%
Population Fragmented Nuclei (%) [5]: 21%
Population Healthy Nuclei (%) [5]: 64%
Population Hoechst High Intensity Objects (%) [5]: 1%
Population Membrane Permeable-Phenotype (%) [5]: 0%
Population Mitochondria Different-Phenotype (%) [5]: 2%
Population Mitotic Cells (%) [5]: 47%
Population Normal (%) [5]: 98%
Population Pyknosed Nuclei (%) [5]: 13%
Population Tubulin-Different-Phenotype (%) [5]: 13%
Total Cell Count [5]: 172
Population Apoptotic (%) [6]: 34%
Population Fragmented Nuclei (%) [6]: 28%
Population Healthy Nuclei (%) [6]: 53%
Population Hoechst High Intensity Objects (%) [6]: 2%
Population Membrane Permeable-Phenotype (%) [6]: 1%
Population Mitochondria Different-Phenotype (%) [6]: 7%
Population Mitotic Cells (%) [6]: 65%
Population Pyknosed Nuclei (%) [6]: 17%
Population Tubulin-Different-Phenotype (%) [6]: 41%
Total Cell Count [6]: 150
Population Apoptotic (%) [7]: 75%
Population Fragmented Nuclei (%) [7]: 22%
Population Healthy Nuclei (%) [7]: 67%
Population Hoechst High Intensity Objects (%) [7]: 2%
Population Membrane Permeable-Phenotype (%) [7]: 0%
Population Mitochondria Different-Phenotype (%) [7]: 7%
Population Mitotic Cells (%) [7]: 25%
Population Normal (%) [7]: 97%
Population Pyknosed Nuclei (%) [7]: 10%
Population Tubulin-Different-Phenotype (%) [7]: 32%
Total Cell Count [7]: 119
Population Apoptotic (%) [8]: 55%
Population Fragmented Nuclei (%) [8]: 38%
Population Healthy Nuclei (%) [8]: 51%
Population Hoechst High Intensity Objects (%) [8]: 1%
Population Membrane Permeable-Phenotype (%) [8]: 7%
Population Mitochondria Different-Phenotype (%) [8]: 3%
Population Mitotic Cells (%) [8]: 45%
Population Normal (%) [8]: 98%
Population Pyknosed Nuclei (%) [8]: 9%
Population Tubulin-Different-Phenotype (%) [8]: 39%
Total Cell Count [8]: 209
Population Apoptotic (%) [9]: 68%
Population Fragmented Nuclei (%) [9]: 23%
Population Healthy Nuclei (%) [9]: 62%
Population Hoechst High Intensity Objects (%) [9]: 3%
Population Membrane Permeable-Phenotype (%) [9]: 0%
Population Mitochondria Different-Phenotype (%) [9]: 3%
Population Mitotic Cells (%) [9]: 32%
Population Normal (%) [9]: 96%
Population Pyknosed Nuclei (%) [9]: 14%
Population Tubulin-Different-Phenotype (%) [9]: 21%
Total Cell Count [9]: 175
Population Apoptotic (%) [10]: 38%
Population Fragmented Nuclei (%) [10]: 37%
Population Healthy Nuclei (%) [10]: 53%
Population Hoechst High Intensity Objects (%) [10]: 1%
Population Membrane Permeable-Phenotype (%) [10]: 8%
Population Mitochondria Different-Phenotype (%) [10]: 4%
Population Mitotic Cells (%) [10]: 61%
Population Normal (%) [10]: 98%
Population Pyknosed Nuclei (%) [10]: 8%
Population Tubulin-Different-Phenotype (%) [10]: 42%
Total Cell Count [10]: 157
Population Apoptotic (%) [11]: 53%
Population Fragmented Nuclei (%) [11]: 23%
Population Healthy Nuclei (%) [11]: 65%
Population Hoechst High Intensity Objects (%) [11]: 1%
Population Membrane Permeable-Phenotype (%) [11]: 2%
Population Mitochondria Different-Phenotype (%) [11]: 6%
Population Mitotic Cells (%) [11]: 46%
Population Normal (%) [11]: 98%
Population Pyknosed Nuclei (%) [11]: 11%
Population Tubulin-Different-Phenotype (%) [11]: 31%
Total Cell Count [11]: 119
Population Apoptotic (%) [12]: 46%
Population Fragmented Nuclei (%) [12]: 43%
Population Healthy Nuclei (%) [12]: 48%
Population Hoechst High Intensity Objects (%) [12]: 3%
Population Mitochondria Different-Phenotype (%) [12]: 4%
Population Mitotic Cells (%) [12]: 53%
Population Normal (%) [12]: 96%
Population Pyknosed Nuclei (%) [12]: 8%
Population Tubulin-Different-Phenotype (%) [12]: 48%
Total Cell Count [12]: 192

Cl.Clc1ccc2nsnc2c1NC1=NCCN1 [TIZANIDINE HYDROCHLORIDE]
Population Apoptotic (%) [1]: 38%
Population Fragmented Nuclei (%) [1]: 10%
Population Healthy Nuclei (%) [1]: 72%
Population Hoechst High Intensity Objects (%) [1]: 3%
Population Membrane Permeable-Phenotype (%) [1]: 0%
Population Mitochondria Different-Phenotype (%) [1]: 4%
Population Mitotic Cells (%) [1]: 61%
Population Normal (%) [1]: 96%
Population Pyknosed Nuclei (%) [1]: 17%
Population Tubulin-Different-Phenotype (%) [1]: 21%
Total Cell Count [1]: 155
Population Apoptotic (%) [2]: 33%
Population Fragmented Nuclei (%) [2]: 24%
Population Healthy Nuclei (%) [2]: 49%
Population Hoechst High Intensity Objects (%) [2]: 4%
Population Membrane Permeable-Phenotype (%) [2]: 5%
Population Mitochondria Different-Phenotype (%) [2]: 5%
Population Mitotic Cells (%) [2]: 66%
Population Normal (%) [2]: 95%
Population Pyknosed Nuclei (%) [2]: 25%
Population Tubulin-Different-Phenotype (%) [2]: 50%
Total Cell Count [2]: 182
Population Apoptotic (%) [3]: 36%
Population Fragmented Nuclei (%) [3]: 18%
Population Healthy Nuclei (%) [3]: 60%
Population Hoechst High Intensity Objects (%) [3]: 4%
Population Membrane Permeable-Phenotype (%) [3]: 0%
Population Mitochondria Different-Phenotype (%) [3]: 8%
Population Mitotic Cells (%) [3]: 64%
Population Normal (%) [3]: 95%
Population Pyknosed Nuclei (%) [3]: 20%
Population Tubulin-Different-Phenotype (%) [3]: 29%
Total Cell Count [3]: 129
Population Apoptotic (%) [4]: 21%
Population Fragmented Nuclei (%) [4]: 24%
Population Healthy Nuclei (%) [4]: 45%
Population Membrane Permeable-Phenotype (%) [4]: 7%
Population Mitochondria Different-Phenotype (%) [4]: 7%
Population Mitotic Cells (%) [4]: 78%
Population Pyknosed Nuclei (%) [4]: 29%
Population Tubulin-Different-Phenotype (%) [4]: 33%
Total Cell Count [4]: 143
Population Apoptotic (%) [5]: 52%
Population Fragmented Nuclei (%) [5]: 6%
Population Healthy Nuclei (%) [5]: 76%
Population Hoechst High Intensity Objects (%) [5]: 2%
Population Membrane Permeable-Phenotype (%) [5]: 0%
Population Mitochondria Different-Phenotype (%) [5]: 0%
Population Mitotic Cells (%) [5]: 47%
Population Normal (%) [5]: 97%
Population Pyknosed Nuclei (%) [5]: 16%
Population Tubulin-Different-Phenotype (%) [5]: 16%
Total Cell Count [5]: 146
Population Apoptotic (%) [6]: 42%
Population Fragmented Nuclei (%) [6]: 26%
Population Healthy Nuclei (%) [6]: 49%
Population Hoechst High Intensity Objects (%) [6]: 4%
Population Membrane Permeable-Phenotype (%) [6]: 9%
Population Mitochondria Different-Phenotype (%) [6]: 4%
Population Mitotic Cells (%) [6]: 57%
Population Normal (%) [6]: 95%
Population Pyknosed Nuclei (%) [6]: 24%
Population Tubulin-Different-Phenotype (%) [6]: 50%
Total Cell Count [6]: 182
Population Apoptotic (%) [7]: 45%
Population Fragmented Nuclei (%) [7]: 19%
Population Healthy Nuclei (%) [7]: 60%
Population Hoechst High Intensity Objects (%) [7]: 1%
Population Membrane Permeable-Phenotype (%) [7]: 0%
Population Mitochondria Different-Phenotype (%) [7]: 5%
Population Mitotic Cells (%) [7]: 54%
Population Normal (%) [7]: 98%
Population Pyknosed Nuclei (%) [7]: 20%
Population Tubulin-Different-Phenotype (%) [7]: 20%
Total Cell Count [7]: 122
Population Apoptotic (%) [8]: 47%
Population Healthy Nuclei (%) [8]: 48%
Population Hoechst High Intensity Objects (%) [8]: 2%
Population Membrane Permeable-Phenotype (%) [8]: 9%
Population Mitochondria Different-Phenotype (%) [8]: 6%
Population Mitotic Cells (%) [8]: 52%
Population Normal (%) [8]: 97%
Population Pyknosed Nuclei (%) [8]: 32%
Population Tubulin-Different-Phenotype (%) [8]: 34%
Total Cell Count [8]: 135
Population Apoptotic (%) [9]: 47%
Population Fragmented Nuclei (%) [9]: 17%
Population Healthy Nuclei (%) [9]: 71%
Population Hoechst High Intensity Objects (%) [9]: 2%
Population Membrane Permeable-Phenotype (%) [9]: 2%
Population Mitochondria Different-Phenotype (%) [9]: 1%
Population Mitotic Cells (%) [9]: 52%
Population Normal (%) [9]: 97%
Population Pyknosed Nuclei (%) [9]: 10%
Population Tubulin-Different-Phenotype (%) [9]: 19%
Total Cell Count [9]: 167
Population Apoptotic (%) [10]: 55%
Population Fragmented Nuclei (%) [10]: 29%
Population Healthy Nuclei (%) [10]: 47%
Population Hoechst High Intensity Objects (%) [10]: 6%
Population Membrane Permeable-Phenotype (%) [10]: 6%
Population Mitochondria Different-Phenotype (%) [10]: 8%
Population Mitotic Cells (%) [10]: 44%
Population Normal (%) [10]: 93%
Population Pyknosed Nuclei (%) [10]: 23%
Population Tubulin-Different-Phenotype (%) [10]: 56%
Total Cell Count [10]: 166
Population Apoptotic (%) [11]: 69%
Population Fragmented Nuclei (%) [11]: 26%
Population Healthy Nuclei (%) [11]: 56%
Population Hoechst High Intensity Objects (%) [11]: 2%
Population Membrane Permeable-Phenotype (%) [11]: 0%
Population Mitochondria Different-Phenotype (%) [11]: 5%
Population Mitotic Cells (%) [11]: 30%
Population Normal (%) [11]: 97%
Population Pyknosed Nuclei (%) [11]: 17%
Population Tubulin-Different-Phenotype (%) [11]: 26%
Total Cell Count [11]: 133
Population Apoptotic (%) [12]: 63%
Population Fragmented Nuclei (%) [12]: 35%
Population Healthy Nuclei (%) [12]: 42%
Population Membrane Permeable-Phenotype (%) [12]: 6%
Population Mitochondria Different-Phenotype (%) [12]: 11%
Population Mitotic Cells (%) [12]: 36%
Population Pyknosed Nuclei (%) [12]: 21%
Population Tubulin-Different-Phenotype (%) [12]: 44%
Total Cell Count [12]: 141
